In ChEMBL document CHEMBL3576816, “5'-Silylated 3'-1,2,3-triazolyl Thymidine Analogues as Inhibitors of West Nile Virus and Dengue Virus” (J Med Chem, 2015):
Active and inactive are the calls of the source. The rule behind the calls is not given here.

Assays:
[1] = test system: Human immunodeficiency virus 1; experiment: Antiviral activity against HIV1; format: functional, organism-based
[2] = target: Human immunodeficiency virus type 1 reverse transcriptase (Human immunodeficiency virus 1) (UniProt Q72547); experiment: Inhibition of HIV1 reverse transcriptase
[3] = test system: unidentified influenza virus; experiment: Antiviral activity against Influenzae virus; format: functional, organism-based
Human betaherpesvirus 5 = experiment: Antiviral activity against Human cytomegalovirus; format: functional, organism-based
Hepatitis C virus = experiment: Antiviral activity against HCV; format: functional, organism-based; settings: Hepacivirus hominis
West Nile virus = experiment: Antiviral activity against West Nile virus infected in BHK-WII RepRen1B cells assessed as inhibition of viral replication at 10 uM after 3 days by luciferase reporter gene assay relative to control; format: functional; settings: for inhibition at 10 µM: 72 h
Method in brief: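 Compound (DMSO, 10 μM final) added next day in triplicate; lycorine 1 μM served as control inhibitor. Three days on, live-cell Renilla substrate (1:1000 in phenol-red-free DME, 10% FBS) replaced medium. Luminescence measured; triplicate means compared with DMSO-alone wells.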

[4] = Cytotoxicity against BHK cells infected with West Nile virus replicon assessed as cell viability at 10 uM after 3 days by CellTiter 96 aqueous one solution cell proliferation assay relative to control; format: cell-based, Mesocricetus auratus; settings: hamster; for Activity: bhk, 72 h, 10 µM
Method in brief: (§1)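 WNV replicon BHK cells, about 3 × 10^3/well, plated without antibiotic selection; next day compound in DMSO (10 μM final for screening, or eight serial dilutions), 3 days at 37°C, 5% CO2. Tetrazolium reagent, absorbance 450 nm, triplicate means versus DMSO wells; CC50 = 50% reduction in proliferation; CC50s mean ± SD of two experiments, top dose 200 μM.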

Dengue virus = experiment: Antiviral activity against Dengue virus infected in BHK pD2-hRucPac-2ATG cells assessed as inhibition of viral replication at 10 uM after 3 days by luciferase reporter gene assay relative to control; format: functional; settings: for inhibition at 10 µM: 72 h
Method in brief: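 Renilla luciferase-bearing DENV subgenomic replicon BHK cells, kept on 3 μg/mL puromycin, seeded at 1.5 × 10^3/well without selection. Next day, 10 μM final compound in DMSO added to triplicate wells; MPA 1 μM as control inhibitor. After 3 days, medium swapped for live-cell Renilla substrate (1:1000, phenol-red-free DME, 10% FBS). Luminescence read; triplicate mean compared with DMSO-only wells.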

[5] = Cytotoxicity against BHK cells infected with Dengue virus replicon assessed as cell viability at 10 uM after 3 days by CellTiter 96 aqueous one solution cell proliferation assay relative to control; format: cell-based, Mesocricetus auratus; settings: hamster; for Activity: bhk, 72 h, 10 µM
Method in brief: as §1, with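 “DENV” for “WNV”, “1.5” for “about 3”, “Tetrazolium (MTS-type)” for “Tetrazolium”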

| Structure (SMILES) | Activity [1] | inhibition [2] | Activity [3] | Activity (Human betaherpesvirus 5) | Activity (Hepatitis C virus) | inhibition at 10 µM (West Nile virus) [%] | Activity [4] [%] | inhibition at 10 µM (Dengue virus) [%] | Activity [5] [%] | inhibition (West Nile virus) | inhibition (Dengue virus) | viability at 72 h, 10 µM ([4]; BHK cells infected with West Nile virus replicon, read-out: Activity) [%] | viability at 72 h, 10 µM ([5]; BHK cells infected with Dengue virus replicon, read-out: Activity) [%] |
| --- | --- | --- | --- | --- | --- | --- | --- | --- | --- | --- | --- | --- | --- |
| COc1ccc2cc(-c3cnnn3[C@H]3C[C@H](n4cc(C)c(=O)[nH]c4=O)O[C@@H]3CO[Si](c3ccccc3)(c3ccccc3)C(C)(C)C)ccc2c1 | inactive | inactive | inactive | inactive | inactive | 99 | 38 | 100 | 11 | – | – | – | – |
| Cc1cn([C@H]2C[C@H](n3nncc3COc3ccccc3)[C@@H](CO[Si](C)(C)C(C)(C)C)O2)c(=O)[nH]c1=O | inactive | inactive | inactive | inactive | inactive | 50 | 100 | 28 | 84 | – | – | – | – |
| Cc1cn([C@H]2C[C@H](n3nncc3-c3cc4ccccc4c4ccccc34)[C@@H](CO[Si](C)(C)C(C)(C)C)O2)c(=O)[nH]c1=O | inactive | inactive | inactive | inactive | inactive | 99 | 69 | 21 | 100 | – | – | – | – |
| COc1ccc2cc(-c3cnnn3[C@H]3C[C@H](n4cc(C)c(=O)[nH]c4=O)O[C@@H]3CO[Si](C(C)C)(C(C)C)C(C)C)ccc2c1 | inactive | inactive | inactive | inactive | inactive | 98 | 67 | 98 | 53 | – | – | – | – |
| Cc1cn([C@H]2C[C@H](n3nncc3C3CC3)[C@@H](CO[Si](C)(C)C(C)(C)C)O2)c(=O)[nH]c1=O | inactive | inactive | inactive | inactive | inactive | 21 | 100 | 6.4 | 93 | – | – | – | – |
| Cc1cn([C@H]2C[C@H](NC(=O)c3ccc4ccccc4c3)[C@@H](CO[Si](C)(C)C(C)(C)C)O2)c(=O)[nH]c1=O | inactive | inactive | inactive | inactive | inactive | 99 | 51 | 98 | 10 | – | – | – | – |
| Cc1cn([C@H]2C[C@H](NC(=O)c3ccc(N4CCOCC4)cc3)[C@@H](CO[Si](C)(C)C(C)(C)C)O2)c(=O)[nH]c1=O | inactive | inactive | inactive | inactive | inactive | – | – | – | – | Active | Active | – | – |
| Cc1cn([C@H]2C[C@H](N)[C@@H](CO[Si](C)(C)C(C)(C)C)O2)c(=O)[nH]c1=O | inactive | inactive | inactive | inactive | inactive | 0 | 100 | 0 | 100 | – | – | – | – |
| Cc1ccc(S(=O)(=O)NC(=O)N[C@H]2C[C@H](n3cc(C)c(=O)[nH]c3=O)O[C@@H]2CO[Si](C)(C)C(C)(C)C)cc1 | inactive | inactive | inactive | inactive | inactive | – | – | – | – | Active | Active | – | – |
| Cc1cn([C@H]2C[C@H](NC(=O)c3c[nH]c4ccccc34)[C@@H](CO[Si](C)(C)C(C)(C)C)O2)c(=O)[nH]c1=O | inactive | inactive | inactive | inactive | inactive | 19 | 93 | 90 | 27 | – | – | – | – |
| Cc1cn([C@H]2C[C@H](n3nncc3-c3cccc4ccccc34)[C@@H](CO[Si](C)(C)C(C)(C)C)O2)c(=O)[nH]c1=O | inactive | inactive | inactive | inactive | inactive | 100 | 8 | 99 | 60 | – | – | – | – |
| Cc1cn([C@H]2C[C@H](N3C(=O)CSC3c3ccccc3)[C@@H](CO[Si](C)(C)C(C)(C)C)O2)c(=O)[nH]c1=O (mixture of isomers) | inactive | inactive | inactive | inactive | inactive | 26 | 94 | 22 | 98 | – | – | – | – |
| Cc1cn([C@H]2C[C@H](n3cc(-c4cc5ccccc5c5ccccc45)nn3)[C@@H](CO[Si](C)(C)C(C)(C)C)O2)c(=O)[nH]c1=O | inactive | inactive | inactive | inactive | inactive | 97 | 100 | 77 | 81 | – | – | – | – |
| Cc1cn([C@H]2C[C@H](n3nncc3-c3ccc(Oc4ccccc4)cc3)[C@@H](CO[Si](C)(C)C(C)(C)C)O2)c(=O)[nH]c1=O | inactive | inactive | inactive | inactive | inactive | 95 | 79 | 95 | 73 | – | – | – | – |
| COC[C@H]1O[C@@H](n2cc(C)c(=O)n(C)c2=O)C[C@@H]1n1nncc1-c1ccc2cc(OC)ccc2c1 | – | – | – | – | – | 0 | 100 | 0 | 100 | – | – | – | – |
| Cc1cn([C@H]2C[C@H](n3cc(-c4ccc5[nH]ccc5c4)nn3)[C@@H](CO)O2)c(=O)[nH]c1=O | – | – | – | – | – | 0 | 100 | 8.2 | 100 | – | – | – | – |
| Cc1cn([C@H]2C[C@H](N=[N+]=[N-])[C@@H](CO)O2)c(=O)[nH]c1=O [ZIDOVUDINE] | – | – | – | – | – | 0 | – | 0 | – | – | – | 83 | 89 |
| Cc1cn([C@H]2C[C@H](n3nncc3-c3cc4ccccc4c4ccccc34)[C@@H](CO)O2)c(=O)[nH]c1=O | – | – | – | – | – | 0 | 100 | 0 | 95 | – | – | – | – |
| Cc1cn([C@H]2C[C@H](NC(=O)Nc3ccccc3)[C@@H](CO[Si](C)(C)C(C)(C)C)O2)c(=O)[nH]c1=O | inactive | inactive | inactive | inactive | inactive | – | – | – | – | Active | Active | – | – |
| Cc1cn([C@H]2C[C@H](NC(=O)c3cccc4ccccc34)[C@@H](CO)O2)c(=O)[nH]c1=O | – | – | – | – | – | 0 | 87 | 15 | 98 | – | – | – | – |
| Cc1cn([C@H]2C[C@H](n3nncc3-c3ccccc3)[C@@H](CO)O2)c(=O)[nH]c1=O | – | – | – | – | – | 4 | 99 | 0 | 100 | – | – | – | – |
| Cc1cn([C@H]2C[C@H](N3C(=O)CSC3c3ccc4[nH]ccc4c3)[C@@H](CO)O2)c(=O)[nH]c1=O (mixture of isomers) | – | – | – | – | – | 9.7 | 100 | 13 | 95 | – | – | – | – |
| Cc1cn([C@H]2C[C@H](n3nncc3C3CC3)[C@@H](CO)O2)c(=O)[nH]c1=O | – | – | – | – | – | 0 | 97 | 4.7 | 100 | – | – | – | – |
| Cc1cn([C@H]2C[C@H](n3cc(-c4ccc(-c5ccccc5)cc4)nn3)[C@@H](CO)O2)c(=O)[nH]c1=O | – | – | – | – | – | 14 | 100 | 10 | 100 | – | – | – | – |
| Cc1cn([C@H]2C[C@H](N=[N+]=[N-])[C@@H](CO[Si](C)(C)C(C)(C)C)O2)c(=O)[nH]c1=O | – | – | – | – | – | 17 | 96 | 3.6 | 87 | – | – | – | – |
